Data set [1] deals with T1, Adenosine receptor A1 (Homo sapiens) (UniProt P30542).
T1 sequence (whole entry): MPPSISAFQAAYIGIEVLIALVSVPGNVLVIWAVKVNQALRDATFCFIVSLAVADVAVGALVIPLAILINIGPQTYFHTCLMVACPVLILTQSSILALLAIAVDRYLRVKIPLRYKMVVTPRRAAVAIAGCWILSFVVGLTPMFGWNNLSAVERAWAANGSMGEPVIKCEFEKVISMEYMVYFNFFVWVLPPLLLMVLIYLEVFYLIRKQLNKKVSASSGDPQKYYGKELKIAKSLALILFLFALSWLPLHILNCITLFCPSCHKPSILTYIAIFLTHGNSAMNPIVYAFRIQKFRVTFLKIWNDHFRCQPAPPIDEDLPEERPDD
The data set is described as follows: Displacement of [3H]DPCPX from human adenosine A1 receptor expressed in HEK293 cell membranes at 1 uM after 90 mins relative to control. A digest of the protocol: (§1)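 Membranes from HEK-293 cells stably transfected with human receptor, pre-treated with adenosine deaminase. Radioligands: 1 nM [3H]DPCPX (A1), 1 nM [3H]ZM241385 (A2A), 1.6 nM [3H]MRS-1754 (A2B), 2 nM [3H]HEMADO (A3). Buffers: Tris pH 7.4 (A1, A2A, A3) or pH 6.5 (A2B), with ADA. Incubated 90 min at room temperature, then filtered. Nonspecific binding defined with 100 µM NECA. Ki from 8 concentrations run in triplicate.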
Background: Loss of bound radioactivity is the signal in a displacement assay; it reports binding, not function.

For data set [2], the target named is T2, Adenosine receptor A2b (Homo sapiens) (UniProt P29275).
T2 sequence (whole entry): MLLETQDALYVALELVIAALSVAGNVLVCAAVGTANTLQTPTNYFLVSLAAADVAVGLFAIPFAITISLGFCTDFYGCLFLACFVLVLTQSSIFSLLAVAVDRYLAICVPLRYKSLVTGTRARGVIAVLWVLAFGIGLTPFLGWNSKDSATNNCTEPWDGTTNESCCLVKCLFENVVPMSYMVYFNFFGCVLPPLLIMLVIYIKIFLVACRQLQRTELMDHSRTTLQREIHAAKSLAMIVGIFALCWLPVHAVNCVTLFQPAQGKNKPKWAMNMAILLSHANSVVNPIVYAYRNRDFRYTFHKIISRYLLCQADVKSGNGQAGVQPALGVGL
The data set is described as follows: Displacement of [3H]MRS-1754 from human adenosine A2B receptor expressed in HEK293 cell membranes at 1 uM after 90 mins relative to control. The method in brief:
as §1

For another data set, the target named is Adenosine receptor A2a (Homo sapiens, UniProt P29274). Put plainly: Displacement of [3H]ZM241385 from human adenosine A2A receptor expressed in HEK293 cell membranes at 1 uM after 90 mins relative to control. The method in brief:
as §1

The next data set has as its target T3, CYP1A2 (Homo sapiens, UniProt P05177).
T3 sequence (P05177 whole entry): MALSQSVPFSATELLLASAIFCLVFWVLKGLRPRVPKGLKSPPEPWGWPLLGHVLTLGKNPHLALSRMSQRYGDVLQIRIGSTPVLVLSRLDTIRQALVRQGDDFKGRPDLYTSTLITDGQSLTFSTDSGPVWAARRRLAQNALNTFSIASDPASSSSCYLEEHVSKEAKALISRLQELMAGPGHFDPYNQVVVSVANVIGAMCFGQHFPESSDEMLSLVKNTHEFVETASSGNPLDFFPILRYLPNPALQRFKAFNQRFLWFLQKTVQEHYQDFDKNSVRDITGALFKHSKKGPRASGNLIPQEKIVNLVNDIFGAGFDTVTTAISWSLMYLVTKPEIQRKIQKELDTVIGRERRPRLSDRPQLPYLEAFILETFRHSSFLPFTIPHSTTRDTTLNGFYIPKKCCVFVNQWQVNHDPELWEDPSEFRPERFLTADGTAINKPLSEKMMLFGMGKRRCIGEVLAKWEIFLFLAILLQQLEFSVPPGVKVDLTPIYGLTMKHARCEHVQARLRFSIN
Put plainly: Inhibition of CYP1A2 (unknown origin) at 5 uM relative to control. The data set is classed as ADME.

A short description of data set [3]: Elimination half life in Wistar rat at 3 mg/kg, iv by LC-Ms/MS analysis. The format is ADME, organism-based. Particulars: in vivo, read-out: beta t1/2 (converted). The method in brief:
(§2)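 Male Wistar rats (230 ± 15 g), fasted overnight with water available. IV dose of 3 mg/kg given by tail vein as a solution (0.6 mg/mL, 5 mL/kg). PO dose of 5 mg/kg given by gavage as a suspension. Blood was collected into K2EDTA at 0.008 (IV only) to 24 h and plasma was spun off. Samples were precipitated with acetonitrile and run on LC/MS/MS. Parameters came from non-compartmental analysis of individual animals, mean of n = 4.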

Data set [4] in a line: Drug metabolism assessed as hydroxylation at C-8 cyclopentyl by metabolic soft spot analysis. The data set is classed as physicochemical.
A short description of data set [5]: Protein binding in rat plasma at 5 uM. The format is ADME, cell-free. The settings on record: read-out: PPB (converted).
The target in a further data set is CYP2C9 (Homo sapiens, UniProt P11712). Put plainly: Inhibition of CYP2C9 (unknown origin) at 5 uM relative to control. The data set is classed as ADME.
Data set [6] is described as follows: Thermodynamic solubility of the compound in pH 7.4 solution. The settings on record: read-out: Therm_solubility. The format is physicochemical.
Data set [7] concerns Liver. The data set is described as follows: Metabolic stability in rat liver microsomes assessed as metabolic rate measured after 30 mins in presence of NADPH. The data set is classed as ADME, microsome. The settings on record: 0.5 h. In general terms: Microsomes from liver hold many membrane-bound enzymes, among them those of drug oxidation.
The nature of data set [8]: Clearance in Wistar rat at 3 mg/kg, iv by LC-Ms/MS analysis. The data set is classed as ADME, organism-based. Particulars: in vivo. A digest of the protocol: as §2
A further data set has as its target CYP2D6 (Homo sapiens, UniProt P10635). Put plainly: Inhibition of CYP2D6 (unknown origin) at 5 uM relative to control. The format is ADME.
Data set [9] is described as follows: Volume of distribution at steady state in Wistar rat at 3 mg/kg, iv by LC-Ms/MS analysis. The settings on record: in vivo, read-out: Vdss. The format is ADME, organism-based. A digest of the protocol: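 Male Wistar rats (230 ± 15 g), fasted overnight with water available. IV dosing at 3 mg/kg by tail vein as solution (0.6 mg/mL, 5 mL/kg). PO dosing at 5 mg/kg by oral gavage. Serial blood sampling into K2EDTA from 0.008 (IV only) to 24 h. Plasma precipitated with acetonitrile containing internal standard and analysed by LC/MS/MS. Non-compartmental parameters calculated per animal; values are means of n = 4.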

The target of a further data set is CYP3A4 (Homo sapiens, UniProt P08684). Put plainly: Inhibition of CYP3A4 (unknown origin) at 5 uM relative to control. The data set is classed as ADME.
A short description of data set [10]: Thermodynamic solubility of the compound in pH 2 solution. The format is physicochemical. Particulars: read-out: Therm_solubility.
Data set [11] can be described thus: Thermodynamic solubility of the compound in pH 4 solution. The settings on record: read-out: Therm_solubility. The format is physicochemical.
Data set [12] concerns the target T2, Adenosine receptor A2b (Homo sapiens). The data set is described as follows: Antagonist activity at human adenosine A2B receptor expressed in HEK293 cells assessed as reduction in NECA-induced increase in cAMP level at 1 uM preincubated for 15 mins followed by NECA addition measured after 15 mins by HTRF assay relative to control. The format is functional, cell-based. The method in brief:
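Overnight HEK-A1 or HEK-A2B cultures were treated with 1 U/mL ADA for 90 min at 37°C. Compound was added for 15 min, then agonist for 15 min (1 nM CPA for A1; 70 nM NECA for A2B) at room temperature in incomplete DMEM with ADA. Rolipram (20 µM) was included for A1 only. cAMP was read by HTRF.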
(cAMP levels reflect the balance of adenylyl cyclase and phosphodiesterase activity.)

Another data set deals with CYP2C19 (Homo sapiens, UniProt P33261). The data set is described as follows: Inhibition of CYP2C19 (unknown origin) at 5 uM relative to control. The format is ADME.
Data set [13] has as its target T4, Adenosine receptor A1 (Homo sapiens, UniProt P30542).
T4 sequence (P30542 whole entry): T1 sequence (whole entry)
Put plainly: Antagonist activity at human adenosine A1 receptor expressed in HEK293 cells assessed as reduction in CPA-mediated inhibition of forskolin-stimulated cAMP level preincubated for 15 mins followed by CPA treatment for 15 mins and subsequent addition of forskolin measured after 30 mins by HTRF assay. The format is functional, cell-based.

Data set [14] can be described thus: AUC (0 to t) in Wistar rat at 3 mg/kg, iv by LC-Ms/MS analysis. The data set is classed as ADME, organism-based. The settings on record: in vivo. The method in brief: as §2
The target in data set [15] is T4, Adenosine receptor A1. Put plainly: Displacement of [3H]DPCPX from human adenosine A1 receptor expressed in HEK293 cell membranes after 90 mins.
Data set [16] deals with Liver. The data set is described as follows: Metabolic stability in human liver microsomes assessed as metabolic rate measured after 30 mins in presence of NADPH. Particulars: 0.5 h. The data set is classed as ADME, microsome.
A short description of data set [17]: Metabolic stability in rat liver microsomes assessed as parent compound remaining measured after 30 mins in presence of NADPH. The format is ADME, microsome. The settings on record: read-out: Stability.
The nature of data set [18]: Drug metabolism assessed as N-oxidation by metabolic soft spot analysis. The data set is classed as physicochemical.
For data set [19], the target named is T5, Adenosine receptor A3 (Homo sapiens) (UniProt P0DMS8).
T5 sequence (whole entry): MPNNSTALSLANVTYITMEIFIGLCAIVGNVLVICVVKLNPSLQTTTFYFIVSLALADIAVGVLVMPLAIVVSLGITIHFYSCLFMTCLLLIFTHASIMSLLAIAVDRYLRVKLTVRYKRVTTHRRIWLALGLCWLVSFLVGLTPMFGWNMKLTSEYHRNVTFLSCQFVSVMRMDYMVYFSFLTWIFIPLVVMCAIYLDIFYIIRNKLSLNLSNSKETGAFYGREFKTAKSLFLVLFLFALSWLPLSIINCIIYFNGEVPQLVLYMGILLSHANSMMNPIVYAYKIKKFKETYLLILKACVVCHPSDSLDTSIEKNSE
The data set is described as follows: Displacement of [3H]HEMADO from human adenosine A3 receptor expressed in HEK293 cell membranes at 1 uM after 90 mins relative to control. A digest of the protocol: as §1

Data set [20] can be described thus: Metabolic stability in human liver microsomes assessed as parent compound remaining measured after 30 mins in presence of NADPH. The settings on record: read-out: Stability. The format is ADME, microsome.
The next data set deals with T6, Adenosine receptor A3 (Homo sapiens, UniProt P0DMS8).
T6 sequence (P0DMS8 whole entry): T5 sequence (whole entry)
Put plainly: Displacement of [3H]HEMADO from human adenosine A3 receptor expressed in HEK293 cell membranes after 90 mins. A digest of the protocol:
as §1

Structures are written as SMILES. ≈ marks a conversion by molar mass, not a printed value.

The source of these data is ChEMBL document CHEMBL3992564, “Design and synthesis of novel, potent and selective hypoxanthine analogs as adenosine A1 receptor antagonists and their biological evaluation” (Bioorg Med Chem, 2017).

Broadly, the inhibition is the drop in the measured response relative to a control, in per cent. Usually clearance stands for the volume of plasma or blood freed of the substance per unit of time. A higher clearance goes with efficient removal. One may read the Ki as a dissociation constant, usually derived from enzyme kinetics or from competition with a known ligand. As a reminder, the AUC(0-t) is the area under the concentration-time curve up to a stated or last time point. As a reminder, the IC50 is the concentration needed to halve the response being measured. A lower IC50 goes with inhibition by little substance.

Adenosine receptor A2a, sequence (P29274 whole entry): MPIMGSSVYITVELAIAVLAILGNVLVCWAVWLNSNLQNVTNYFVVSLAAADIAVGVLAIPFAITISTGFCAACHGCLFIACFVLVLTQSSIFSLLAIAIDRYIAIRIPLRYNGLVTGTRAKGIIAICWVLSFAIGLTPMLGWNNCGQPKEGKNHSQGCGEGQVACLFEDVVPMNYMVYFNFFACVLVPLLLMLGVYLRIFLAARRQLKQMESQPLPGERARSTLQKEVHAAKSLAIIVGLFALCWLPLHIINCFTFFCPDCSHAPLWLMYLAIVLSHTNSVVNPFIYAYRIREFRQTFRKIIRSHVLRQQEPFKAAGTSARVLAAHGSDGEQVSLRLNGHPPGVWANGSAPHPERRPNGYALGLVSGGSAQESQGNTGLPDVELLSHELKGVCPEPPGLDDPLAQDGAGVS
CYP2C9, sequence (P11712 whole entry): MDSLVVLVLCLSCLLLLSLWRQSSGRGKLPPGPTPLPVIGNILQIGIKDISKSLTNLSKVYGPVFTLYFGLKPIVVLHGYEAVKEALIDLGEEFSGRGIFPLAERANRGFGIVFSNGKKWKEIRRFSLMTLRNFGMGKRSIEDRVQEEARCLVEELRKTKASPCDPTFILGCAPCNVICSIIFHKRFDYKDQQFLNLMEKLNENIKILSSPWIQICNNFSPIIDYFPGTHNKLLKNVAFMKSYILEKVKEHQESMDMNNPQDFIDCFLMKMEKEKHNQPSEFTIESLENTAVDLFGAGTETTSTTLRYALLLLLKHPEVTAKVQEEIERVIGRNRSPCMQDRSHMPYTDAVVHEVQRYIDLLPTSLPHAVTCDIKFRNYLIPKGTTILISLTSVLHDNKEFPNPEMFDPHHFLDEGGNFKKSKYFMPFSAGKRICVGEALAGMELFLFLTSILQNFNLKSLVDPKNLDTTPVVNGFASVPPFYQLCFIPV
CYP2D6, sequence (P10635 whole entry): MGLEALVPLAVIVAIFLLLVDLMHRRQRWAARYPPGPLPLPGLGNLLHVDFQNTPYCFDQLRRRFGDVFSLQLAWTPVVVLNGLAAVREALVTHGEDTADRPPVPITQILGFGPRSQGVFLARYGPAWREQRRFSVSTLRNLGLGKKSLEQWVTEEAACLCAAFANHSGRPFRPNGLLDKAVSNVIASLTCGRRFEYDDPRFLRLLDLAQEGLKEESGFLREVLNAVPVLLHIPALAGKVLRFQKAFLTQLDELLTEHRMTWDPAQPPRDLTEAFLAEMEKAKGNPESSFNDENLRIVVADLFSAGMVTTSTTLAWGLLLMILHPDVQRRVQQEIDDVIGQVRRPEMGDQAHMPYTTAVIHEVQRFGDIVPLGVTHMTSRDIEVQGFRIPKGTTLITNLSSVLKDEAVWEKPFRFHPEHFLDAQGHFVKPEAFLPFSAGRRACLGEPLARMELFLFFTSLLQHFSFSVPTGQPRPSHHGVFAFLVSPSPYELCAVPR
CYP3A4, sequence (P08684 whole entry): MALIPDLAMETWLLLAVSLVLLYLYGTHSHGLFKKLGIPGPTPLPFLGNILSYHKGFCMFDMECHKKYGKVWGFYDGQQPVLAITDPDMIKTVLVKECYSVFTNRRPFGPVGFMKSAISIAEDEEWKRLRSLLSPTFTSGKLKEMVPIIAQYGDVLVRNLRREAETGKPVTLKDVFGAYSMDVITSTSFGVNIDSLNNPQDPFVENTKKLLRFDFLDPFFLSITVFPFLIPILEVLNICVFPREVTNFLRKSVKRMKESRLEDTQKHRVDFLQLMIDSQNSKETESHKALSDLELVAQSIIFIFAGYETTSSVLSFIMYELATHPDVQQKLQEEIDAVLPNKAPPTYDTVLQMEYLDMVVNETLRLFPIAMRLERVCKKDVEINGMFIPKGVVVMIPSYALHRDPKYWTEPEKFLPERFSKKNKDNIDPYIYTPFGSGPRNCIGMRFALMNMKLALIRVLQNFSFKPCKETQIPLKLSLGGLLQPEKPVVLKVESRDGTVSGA
CYP2C19, sequence (P33261 whole entry): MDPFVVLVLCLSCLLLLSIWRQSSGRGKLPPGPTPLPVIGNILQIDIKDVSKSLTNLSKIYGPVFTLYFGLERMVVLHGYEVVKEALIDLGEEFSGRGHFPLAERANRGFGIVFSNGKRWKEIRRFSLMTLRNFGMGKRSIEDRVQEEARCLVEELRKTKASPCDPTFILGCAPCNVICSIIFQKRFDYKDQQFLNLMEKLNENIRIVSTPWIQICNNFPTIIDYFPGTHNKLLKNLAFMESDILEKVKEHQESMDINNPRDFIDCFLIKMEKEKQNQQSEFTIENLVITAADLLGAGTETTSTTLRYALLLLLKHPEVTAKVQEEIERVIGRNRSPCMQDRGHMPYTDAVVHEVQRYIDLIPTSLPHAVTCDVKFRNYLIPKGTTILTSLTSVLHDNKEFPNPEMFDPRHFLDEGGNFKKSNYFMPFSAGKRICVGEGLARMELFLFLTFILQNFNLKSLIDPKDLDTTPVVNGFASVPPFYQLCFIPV

As for `CCCn1c(NCc2ccc(C(=O)O)cc2)nc2nc(C3CCCC3)[nH]c2c1=O`, the inhibition was 54% in [1], 16% in [2] and 31% at Adenosine receptor A2a.

As to `CCCn1c(OC2CCC(O)C2)nc2nc(C3CCCC3)[nH]c2c1=O` (configuration not stated), the inhibition at 5 µM came to 5% on CYP1A2; 4% on CYP2C9; 0% at CYP2D6; 0% against CYP3A4; 3% at CYP2C19. For the same molecule, in data set [3], the half-life was 18 min. Also, the Drug metabolism entry in data set [4] was “Metabolite_Detected”; in the data set on Liver [7], 0.1 nmol/min/mg; with Liver [16], 0.12 nmol/min/mg; in data set [18] it was “Metabolite_Detected”. Also, the fraction unbound at 5 µM in [5] was 0.2. Further, the results for the solubility thermodynamic in [6], in [10] and in [11] were 182 µM (≈ 63.1 µg/mL), 2590 µM (≈ 897 µg/mL) and 276 µM (≈ 95.6 µg/mL), respectively. The inhibition was 35 to 41% in [2], 6% in data set [12], 0% on Adenosine receptor A2a and 37% in [19]. Moreover, in [8], the clearance amounted to 48 mL/min/kg. Also, the Vd in data set [9] worked out at 0.8 L/kg. The Ki on Adenosine receptor A1 [13] was found to be 9.6 nM; on Adenosine receptor A1 [15] it was 57 nM. Further, the AUC(0-t) in [14] worked out at 3 µM·h. Besides, the remaining at 0.5 h in [17] was 68%; in [20], 60%.

Take `CCCn1c(-c2cccc(C(F)(F)F)c2)nc2nc(C3CCCC3)[nH]c2c1=O`: the inhibition is 100% in data set [1], 14% in [2], 0% on Adenosine receptor A2a and 0% in data set [19]. Also, on Adenosine receptor A1 [13], the inhibitory constant (Ki) is 12 nM.

For `CCCn1c(Oc2cccc(OC)c2)nc2nc(C3CCCC3)[nH]c2c1=O`, the inhibition in data set [2] is 70%; at Adenosine receptor A2a it was 36%. The same molecule had a 50% inhibitory concentration (IC50) on Adenosine receptor A3 of 430 nM.

For `CCCn1c(-c2ccc(C(F)(F)F)cc2)nc2nc(C3CCCC3)[nH]c2c1=O`, the inhibition came out at 70% in data set [1], 12% in data set [2], 0% on Adenosine receptor A2a and 5% in [19].

Regarding `COc1ccc(CCN(C)CCCC(C#N)(c2ccc(OC)c(OC)c2)C(C)C)cc1OC` (configuration not stated), the remaining at 0.5 h came to 68% in data set [17] and 78% in [20].
